One experiment concerns lymphopenia. Briefly: Mouse lymphopenia. The following applies: for duration of sustained lymphopenia: mouse PK/PD study. It is filed as in vivo. The essentials: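 Mouse PK/PD study with single doses of test compound at 1 or 2 mg/kg. Lymphopenia was followed over time to find how long it lasted. Pharmacokinetics were measured in parallel: oral bioavailability, half-life, clearance, volume, and percent in vivo phosphorylation.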

In experiment [1] the target is T1, hS1P1 (Homo sapiens, UniProt P21453). The experiment can be described thus: Calcium mobilization Gq assay, S1P1. The format is cell-based. The following applies: for EC50 S1P1: calcium mobilization Gq assay, whole cell.
Another experiment has as its target human S1P3 (Homo sapiens, UniProt Q99500). Briefly: Calcium mobilization Gi assay, S1P3. The format is cell-based. As to conditions: for EC50 S1P3: calcium mobilization Gi assay, whole cell.
The target in experiment [2] is T1, hS1P1. Briefly: Calcium mobilization Gi assay, S1P1. The following applies: for EC50 S1P1: calcium mobilization Gi assay, whole cell. It is filed as cell-based.

SMILES strings stand for the structures. Bounds are passed on as bounds.

human S1P3, sequence (Q99500 whole entry): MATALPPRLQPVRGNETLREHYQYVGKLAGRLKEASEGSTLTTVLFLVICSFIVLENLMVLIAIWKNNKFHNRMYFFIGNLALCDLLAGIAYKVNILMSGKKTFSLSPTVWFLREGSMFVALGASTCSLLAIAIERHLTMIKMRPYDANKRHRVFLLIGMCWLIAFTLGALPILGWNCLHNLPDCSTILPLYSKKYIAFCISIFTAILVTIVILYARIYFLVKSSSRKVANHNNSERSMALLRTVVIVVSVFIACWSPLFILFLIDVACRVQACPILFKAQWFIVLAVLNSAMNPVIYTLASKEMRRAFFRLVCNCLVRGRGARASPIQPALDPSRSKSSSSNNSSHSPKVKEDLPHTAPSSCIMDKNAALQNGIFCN
T1 sequence (P21453 whole entry): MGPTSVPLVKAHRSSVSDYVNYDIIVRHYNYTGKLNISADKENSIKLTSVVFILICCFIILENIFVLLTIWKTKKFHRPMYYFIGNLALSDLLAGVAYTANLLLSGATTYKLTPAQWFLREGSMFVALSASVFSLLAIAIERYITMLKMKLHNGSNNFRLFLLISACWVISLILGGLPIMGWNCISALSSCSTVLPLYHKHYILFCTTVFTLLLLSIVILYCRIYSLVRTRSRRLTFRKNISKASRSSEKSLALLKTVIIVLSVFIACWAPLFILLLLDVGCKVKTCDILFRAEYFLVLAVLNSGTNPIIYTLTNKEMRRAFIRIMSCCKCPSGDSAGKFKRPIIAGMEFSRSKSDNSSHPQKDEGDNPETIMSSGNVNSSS

As to `CCCCCCCCc1ccc2c(c1)CC[C@@H]([C@](C)(N)CO)C2` [(2S, 2’R)-5], in the experiment on lymphopenia (Mus musculus, read-out: Mouse Lymphopenia ED50), the ED50 is more than 5 mg/kg. Also, the “Mouse Lymphopenia ED50” value with lymphopenia is recorded as “not active”.
On to `CCCCCCCCc1ccc2c(c1)CC[C@H]([C@@](C)(N)COP(=O)(O)O)C2` [(2R, 2’S)-6], for which the “selectivity of S1P1 over S1P3” value on hS1P1 [1] (Gq assay, compared to FTY720) was “moderate selectivity”. For the same compound, the “EC50 S1P1” value on hS1P1 [1] is listed as “very active”.
`CCCCCCCCc1ccc2c(c1)CC[C@@H](C(N)(CO)COP(=O)(O)O)C2` (single isomer, unassigned) [(2’R)-3-P isomer 2]: the “EC50 S1P3” value at human S1P3 is given as “not active”.
As to `CCCCCCCCc1ccc2c(c1)CC[C@@H](C(N)(CO)COP(=O)(O)O)C2` (single isomer, unassigned) [(2’R)-3-P isomer 1], on human S1P3 (Gi assay), the “fold less potent at S1P3 than (S)-FTY720-P” value is given as 2 fold. Further, the “fold less potent at S1P1 than (S)-FTY720-P” value on hS1P1 [2] (Gi assay) was 6 fold.
In the case of `CCCCCCCCc1ccc2c(c1)CC[C@H]([C@@](C)(N)CO)C2` [(2R, 2’S)-5, (−)-(R)-2-amino-2-((S)-6-octyl-1,2,3,4-tetrahydronaphthalen-2-yl) propan-1-ol], in the experiment on lymphopenia (1 mg/kg dose), the “duration of sustained lymphopenia” value is reported as “one-week”.
As for `CCCCCCCCc1ccc(CC[C@@](N)(CO)COP(=O)(O)O)cc1` [(R)-FTY720-P, reference compound], the “EC50 S1P3” value at human S1P3 is listed as “not active”. For the same compound, the “EC50 S1P1” value at hS1P1 [1] is recorded as “not active”.
On to `CCCCCCCCc1ccc2c(c1)CC[C@@H](C(N)(CO)CO)C2` [(2’R)-3], for which the “duration of sustained lymphopenia” value with lymphopenia (2 mg/kg dose) is 72 h.
For the compound `CCCCCCCCc1ccc2c(c1)CC[C@@H]([C@](C)(N)COP(=O)(O)O)C2` [(2S, 2’R)-6], the “EC50 S1P3” value on human S1P3 is “no activity”. The S1P1/S1P3 selectivity result at hS1P1 [2] (Gi assay) is reported as “great S1P1/S1P3 selectivity”. Also, the “EC50 S1P1” value at hS1P1 [2] is given as “significantly less active”.
Take `CCCCCCCCc1ccc2c(c1)CC[C@@H]([C@@](C)(N)COP(=O)(O)O)C2` [(2R, 2’R)-6]: the “EC50 S1P1” value at hS1P1 [1] was “very active”.
For the compound `CCCCCCCCc1ccc2c(c1)CC[C@H]([C@](C)(N)CO)C2` [(2S, 2’S)-5], the “Mouse Lymphopenia ED50” value in the experiment with lymphopenia is “not active”.
In the case of `CCCCCCCCc1ccc2c(c1)CC[C@H]([C@](C)(N)COP(=O)(O)O)C2` [(2S, 2’S)-6], on human S1P3, the “EC50 S1P3” value is on record as “no activity”. In addition, on hS1P1 [2] (Gi assay), the S1P1/S1P3 selectivity entry was “great S1P1/S1P3 selectivity”. Besides, the “EC50 S1P1” value is “significantly less active” on hS1P1 [2] and “not active” at hS1P1 [1].

For the origin of these results see PMC2843818 (Bioorganic & medicinal chemistry letters, 2010).
